Legend:
[1] = species: Rattus norvegicus; assay: In vitro inhibition of hypoxic-mediated cell injury in Dawley fetal rat brain
[2] = target: Sodium channel protein type 2 subunit alpha (Rattus norvegicus, UniProt P04775); assay: Inhibition of veratridine-induced Na+ influx in chinese hamster ovary cells expressing alpha subunit of rat brain type voltage-gated sodium channel type 2; format: functional
Summary of the method: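 CNaIIA-1 cells (CHO-K1 transfected with rat brain IIA α subunit cDNA) in choline-based KRH buffer, pH 7.4. Compound at 0.01–100 μM final, added with 30 μM veratridine plus α-scorpion venom, 11 min at 37 °C. Cell-retained radioactivity counted after Triton lysis; IC50 determined.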

[3] = species: Rattus norvegicus; assay: In vitro inhibition of veratridine induced LDH release in rat embryos; format: functional
Summary of the method: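 Rat embryo cortical neuron cultures, 17–18 days old, given compound together with 100 μM veratridine in HEPES saline (pH 7.4) for 10 min. Medium was then replaced by serum-free medium. LDH in medium taken 1 day later, read kinetically as A340 decline of NADH after pyruvate addition at 37 °C.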

[4] = target: Sodium channel alpha subunits; brain (Types I, II, III) (Rattus norvegicus, UniProt P04775+P04774+P08104); assay: Inhibition of [3H]- batrachotoxin binding to sodium channel in rat neocortical membrane; format: cell membranes

Sequence of Sodium channel protein type 2 subunit alpha (P04775 whole entry): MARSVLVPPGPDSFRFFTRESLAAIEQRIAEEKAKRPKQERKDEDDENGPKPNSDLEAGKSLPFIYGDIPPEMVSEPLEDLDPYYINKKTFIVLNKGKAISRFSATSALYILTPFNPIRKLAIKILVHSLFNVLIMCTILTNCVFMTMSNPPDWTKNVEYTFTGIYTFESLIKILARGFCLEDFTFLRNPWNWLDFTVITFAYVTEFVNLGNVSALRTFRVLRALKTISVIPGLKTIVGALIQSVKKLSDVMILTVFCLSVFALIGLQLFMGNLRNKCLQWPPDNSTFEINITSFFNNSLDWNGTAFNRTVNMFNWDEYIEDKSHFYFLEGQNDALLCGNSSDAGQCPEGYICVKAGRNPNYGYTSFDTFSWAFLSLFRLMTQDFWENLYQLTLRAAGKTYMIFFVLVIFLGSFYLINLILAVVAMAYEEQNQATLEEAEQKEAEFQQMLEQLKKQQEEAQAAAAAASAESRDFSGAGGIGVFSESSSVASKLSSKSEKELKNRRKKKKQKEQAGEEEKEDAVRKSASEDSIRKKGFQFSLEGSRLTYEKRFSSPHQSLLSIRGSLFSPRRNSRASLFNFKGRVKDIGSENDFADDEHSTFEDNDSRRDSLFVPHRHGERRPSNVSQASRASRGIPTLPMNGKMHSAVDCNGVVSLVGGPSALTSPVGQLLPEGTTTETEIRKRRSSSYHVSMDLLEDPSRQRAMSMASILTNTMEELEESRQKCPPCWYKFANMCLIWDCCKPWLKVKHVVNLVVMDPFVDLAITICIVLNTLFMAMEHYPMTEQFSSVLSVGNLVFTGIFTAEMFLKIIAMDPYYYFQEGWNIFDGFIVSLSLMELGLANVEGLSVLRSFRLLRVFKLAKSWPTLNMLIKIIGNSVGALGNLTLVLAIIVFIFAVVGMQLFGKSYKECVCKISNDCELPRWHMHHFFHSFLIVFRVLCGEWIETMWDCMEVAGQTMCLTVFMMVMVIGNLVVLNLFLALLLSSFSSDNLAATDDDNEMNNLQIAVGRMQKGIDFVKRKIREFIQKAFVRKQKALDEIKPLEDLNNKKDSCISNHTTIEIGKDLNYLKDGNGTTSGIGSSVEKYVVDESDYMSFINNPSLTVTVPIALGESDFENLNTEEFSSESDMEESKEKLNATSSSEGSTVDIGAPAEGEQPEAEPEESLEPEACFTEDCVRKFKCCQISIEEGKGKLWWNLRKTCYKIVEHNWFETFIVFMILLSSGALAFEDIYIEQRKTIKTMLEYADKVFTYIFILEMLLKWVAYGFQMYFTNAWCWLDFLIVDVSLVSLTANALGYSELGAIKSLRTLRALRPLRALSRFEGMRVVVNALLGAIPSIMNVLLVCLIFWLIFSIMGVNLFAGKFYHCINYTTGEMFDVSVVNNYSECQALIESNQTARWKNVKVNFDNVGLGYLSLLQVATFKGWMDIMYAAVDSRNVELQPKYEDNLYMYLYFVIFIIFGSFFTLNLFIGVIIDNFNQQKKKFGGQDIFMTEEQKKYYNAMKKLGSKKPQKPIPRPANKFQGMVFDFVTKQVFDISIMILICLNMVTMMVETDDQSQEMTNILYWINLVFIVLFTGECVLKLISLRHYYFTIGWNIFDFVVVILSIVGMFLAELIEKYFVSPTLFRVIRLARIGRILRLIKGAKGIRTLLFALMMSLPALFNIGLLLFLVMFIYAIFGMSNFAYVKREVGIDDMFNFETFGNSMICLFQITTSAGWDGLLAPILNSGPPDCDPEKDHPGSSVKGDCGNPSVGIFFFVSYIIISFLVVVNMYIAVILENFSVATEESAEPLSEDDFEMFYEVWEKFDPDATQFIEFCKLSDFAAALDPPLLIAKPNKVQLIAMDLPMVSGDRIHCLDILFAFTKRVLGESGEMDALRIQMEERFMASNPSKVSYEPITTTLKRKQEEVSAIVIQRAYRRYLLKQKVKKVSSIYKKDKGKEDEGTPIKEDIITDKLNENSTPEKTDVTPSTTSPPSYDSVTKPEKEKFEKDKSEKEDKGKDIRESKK

Row | SMILES | IC50 [1] | IC50 [2] | IC50 [3] | Ki [4]
1 | CC1CCCC(C)N1CCCNC(=O)C1c2ccccc2-c2ccccc21 (centres undefined) | 51 µM | 29 µM | > 30 µM | 2.3 µM
2 | CC1CCCC(C)N1CCCNC(=O)C(c1ccc(Cl)cc1)c1ccc(Cl)cc1 (centres undefined) |  | 4.5 µM |  | 0.11 µM
3 | COc1ccc(C(C(=O)NCCCN2C(C)CCCC2C)c2ccc(OC)c3ccccc23)c2ccccc12 (centres undefined) |  | 13 µM |  | 0.24 µM
4 | CC1CCCC(C)N1CCCNC(=O)C(c1ccc(F)cc1)c1ccc(F)cc1 (centres undefined) |  | 5.8 µM |  | 0.13 µM
5 | CC1CCCC(C)N1CCCNC(=O)C(c1ccccc1)c1ccccc1 (centres undefined) | 89 µM | 2.7 µM | 5 µM | 0.26 µM
6 | Fc1ccc(C(c2ccc(F)cc2)N2CCN(C/C=C/c3ccccc3)CC2)cc1 [FLUNARIZINE] |  |  | 2 µM | 
7 | CC1CCCC(C)N1CCCNC(=O)C(c1ccccc1Cl)c1ccccc1Cl (centres undefined) | 4.8 µM | 3.5 µM | 6 µM | 0.073 µM
8 | CC1CCCC(C)N1CCCNC(=O)C1(c2ccccc2)CCCCC1 (centres undefined) | 61 µM | 4.3 µM | 12 µM | 0.38 µM
9 | CC1CCCC(C)N1CCCNC(=O)Cc1cccc2ccccc12 (centres undefined) |  | > 100 µM |  | 6.9 µM
10 | CC1CCCC(C)N1CCCN1C(=O)CC(c2ccccc2)(c2ccccc2)C1=O (centres undefined) |  | 3.6 µM |  | 1 µM
11 | CC1CCCC(C)N1CCCNC(=O)Cc1ccccc1 (centres undefined) | > 100 µM | > 100 µM | > 30 µM | 21 µM
12 | CC1CCCC(C)N1CCCNC(=O)C1c2ccccc2Oc2ccccc21 (centres undefined) |  | 13 µM |  | 0.41 µM
13 | COc1ccc(C(C(=O)NCCCN2C(C)CCCC2C)c2ccc(OC)cc2)cc1 (centres undefined) |  | 3.1 µM |  | 1 µM
14 | CC1CCCC(C)N1CCCNC(=O)N(c1ccccc1)c1ccccc1 (centres undefined) | > 100 µM |  | > 30 µM | 
15 | Cc1cccc(C)c1NC(=O)CN1CCN(CCCC(c2ccc(F)cc2)c2ccc(F)cc2)CC1 [LIDOFLAZINE] |  | 2.4 µM |  | 0.077 µM

From ChEMBL document CHEMBL1127729, “Synthesis and pharmacological evaluation of phenylacetamides as sodium-channel blockers” (J Med Chem, 1994)
